From ChEMBL document CHEMBL4321831, “Vaccine Adjuvants Derivatized from Momordica Saponins I and II” (J Med Chem, 2019)
The source made the active and inactive calls. The calls are words filed in the database; no cut-off is given here.

Experiments:
Mus musculus [1] = assay: Immuno-adjuvant activity in recombinant Porphyromonas gingivalis HagB-immunized BALB/c mouse assessed as potentiation of antibody response to rHagB by measuring increase in serum anti-rHagB IgG1 activity at 100 ug, sc administered immediately and on day 14, 28 and measured at week 2 to 4 by ELISA; assay type: functional, organism-based
Mus musculus [2] = assay: Immuno-adjuvant activity in OVA-immunized BALB/c mouse assessed as potentiation of antibody response to OVA by measuring serum anti-OVA IgG1 level at 100 ug, sc administered immediately and on day 14, 28 and measured at week 6 by ELISA (reference value: 113 +/- 37 ug/ml); assay type: functional
Summary of the method: (§1)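 Female BALB/c mice (8–10 weeks, six per group) got sc OVA (20 μg) plus adjuvant (100 μg) on days 0, 14 and 28. Tail-vein serum was taken before each dose and 2 weeks after the last. ELISA plates were coated with OVA (0.1 μg/mL) in borate-buffered saline, pH 8.2. Serial 2-fold serum dilutions were run in duplicate, detected with HRP anti-mouse IgG/IgG1/IgG2a and o-phenylenediamine, and read at 490 nm.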

Mus musculus [3] = assay: Immuno-adjuvant activity in OVA-immunized BALB/c mouse assessed as potentiation of antibody response to OVA by measuring serum anti-OVA IgG2a level at 100 ug, sc administered immediately and on day 14, 28 and measured at week 6 by ELISA (reference value: 0.1 ug/ml); assay type: functional; summary of the method: as §1
Mus musculus [4] = assay: Immuno-adjuvant activity in OVA-immunized BALB/c mouse assessed as potentiation of antibody response to OVA by measuring increase in serum anti-OVA IgG activity at 100 ug, sc administered immediately and on day 14, 28 and measured at week 2 to 4 by ELISA; assay type: functional, organism-based; summary of the method: as §1
Mus musculus [5] = assay: Immuno-adjuvant activity in OVA-immunized BALB/c mouse assessed as potentiation of antibody response to OVA by measuring serum anti-OVA IgG activity at 100 ug, sc administered immediately and on day 14, 28 and measured at week 6 by ELISA; assay type: functional, organism-based; summary of the method: as §1
Mus musculus [6] = assay: Immuno-adjuvant activity in OVA-immunized BALB/c mouse assessed as potentiation of antibody response to OVA by measuring ratio of serum anti-OVA IgG2a to serum anti-OVA IG1 level at 100 ug, sc administered immediately and on day 14, 28 and measured at week 6 by ELISA; assay type: functional
[7] = Toxicity in OVA-immunized BALB/c mouse assessed as changes in body weight at 100 ug, sc administered immediately and on day 14, 28 and measured at week 6; assay type: organism-based; conditions: in vivo
Summary of the method: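 Female BALB/c mice (8–10 weeks, six per group) received sc OVA (20 μg) with adjuvant (100 μg) on days 0, 14 and 28. Body weight was recorded before each immunization and 2 weeks after the final one.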

Mus musculus [8] = assay: Immuno-adjuvant activity in OVA-immunized BALB/c mouse assessed as potentiation of antibody response to OVA by measuring increase in serum anti-OVA IgG1 activity at 100 ug, sc administered immediately and on day 14, 28 and measured at week 2 to 4 by ELISA; assay type: functional, organism-based; summary of the method: as §1
Mus musculus [9] = assay: Immuno-adjuvant activity in OVA-immunized BALB/c mouse assessed as potentiation of antibody response to OVA by measuring serum anti-OVA IgG2a activity at 100 ug, sc administered immediately and on day 14, 28 and measured at week 2 by ELISA; assay type: functional, organism-based; summary of the method: as §1
Mus musculus [10] = assay: Immuno-adjuvant activity in OVA-immunized BALB/c mouse assessed as potentiation of antibody response to OVA by measuring increase in serum anti-OVA IgG2a activity at 100 ug, sc administered immediately and on day 14, 28 and measured at week 4 to 6 by ELISA; assay type: functional, organism-based; summary of the method: as §1
Mus musculus [11] = assay: Immuno-adjuvant activity in recombinant Porphyromonas gingivalis HagB-immunized BALB/c mouse assessed as potentiation of antibody response to rHagB by measuring serum anti-rHagB IgG1 activity at 100 ug, sc administered immediately and on day 14, 28 and measured at week 6 by ELISA; assay type: functional, organism-based
Mus musculus [12] = assay: Immuno-adjuvant activity in recombinant Porphyromonas gingivalis HagB-immunized BALB/c mouse assessed as potentiation of antibody response to rHagB by measuring increase in serum anti-rHagB IgG activity at 100 ug, sc administered immediately and on day 14, 28 and measured at week 2 to 4 by ELISA; assay type: functional, organism-based
Mus musculus [13] = assay: Immuno-adjuvant activity in recombinant Porphyromonas gingivalis HagB-immunized BALB/c mouse assessed as potentiation of antibody response to rHagB by measuring increase in serum anti-rHagB IgG activity at 100 ug, sc administered immediately and on day 14, 28 and measured at week 6 by ELISA; assay type: functional, organism-based
Mus musculus [14] = assay: Immuno-adjuvant activity in OVA-immunized BALB/c mouse assessed as potentiation of antibody response to OVA by measuring increase in serum anti-OVA IgG activity at 100 ug, sc administered immediately and on day 14, 28 and measured at week 2 to 6 by ELISA; assay type: functional, organism-based; summary of the method: as §1
Mus musculus [15] = assay: Immuno-adjuvant activity in OVA-immunized BALB/c mouse assessed as potentiation of antibody response to OVA by measuring increase in serum anti-OVA IgG1 activity at 100 ug, sc administered immediately and on day 14, 28 and measured at week 6 by ELISA; assay type: functional, organism-based; summary of the method: as §1
Mus musculus [16] = assay: Immuno-adjuvant activity in recombinant Porphyromonas gingivalis HagB-immunized BALB/c mouse assessed as potentiation of antibody response to rHagB by measuring serum anti-rHagB IgG2a activity at 100 ug, sc administered immediately and on day 14, 28 and measured at week 6 by ELISA; assay type: functional, organism-based
Mus musculus [17] = assay: Immuno-adjuvant activity in recombinant Porphyromonas gingivalis HagB-immunized BALB/c mouse assessed as potentiation of antibody response to rHagB by measuring increase in serum anti-rHagB IgG2a activity at 100 ug, sc administered immediately and on day 14, 28 and measured at week 2 to 4 by ELISA; assay type: functional, organism-based
Mus musculus [18] = assay: Immuno-adjuvant activity in OVA-immunized BALB/c mouse assessed as potentiation of antibody response to OVA by measuring increase in serum anti-OVA IgG activity at 100 ug, sc administered immediately and on day 14, 28 and measured at week 4 to 6 by ELISA; assay type: functional, organism-based; summary of the method: as §1

Structure (SMILES)	Activity (Mus musculus [1])	Activity (Mus musculus [2]) [µg/mL]	Activity (Mus musculus [3]) [µg/mL]	Activity (Mus musculus [4])	Activity (Mus musculus [5])	Ratio (Mus musculus [6])	Activity [7]	Activity (Mus musculus [8])	Activity (Mus musculus [9])	Activity (Mus musculus [10])	Activity (Mus musculus [11])	Activity (Mus musculus [12])	Activity (Mus musculus [13])	Activity (Mus musculus [14])	Activity (Mus musculus [15])	Activity (Mus musculus [16])	Activity (Mus musculus [17])	Activity (Mus musculus [18])
C[C@@H]1O[C@@H](O[C@H]2[C@H](O)[C@@H](C(=O)O)O[C@@H](O[C@H]3CC[C@]4(C)[C@H]5CC=C6[C@H]7CC(C)(C)CC[C@]7(C(=O)O[C@@H]7O[C@H](C)[C@H](O)[C@H](O)[C@H]7O[C@@H]7O[C@@H](C)[C@H](O[C@@H]8OC[C@@H](O)[C@H](O)[C@H]8O)[C@@H](O[C@@H]8O[C@H](CO)[C@@H](O)[C@H](O[C@@H]9OC[C@@H](O)[C@H](O)[C@H]9O)[C@H]8O)[C@H]7O)[C@H](O)C[C@@]6(C)[C@]5(C)CC[C@H]4[C@]3(C)C=O)[C@@H]2O[C@@H]2O[C@H](CO)[C@H](O)[C@H](O)[C@H]2O)[C@H](O)[C@H](O)[C@H]1O	Active	262	0.1	Active	inactive	<0.001	Non-Toxic	Active	inactive	inactive	inactive	Active	inactive					
C[C@@H]1O[C@@H](O[C@H]2[C@H](O)[C@@H](C(=O)O)O[C@@H](O[C@H]3CC[C@]4(C)[C@H]5CC=C6[C@H]7CC(C)(C)CC[C@]7(C(=O)O[C@@H]7O[C@H](C)[C@H](O)[C@H](O)[C@H]7O[C@@H]7O[C@@H](C)[C@H](O[C@@H]8OC[C@@H](O)[C@H](O)[C@H]8O)[C@@H](O[C@@H]8O[C@H](CO)[C@@H](O)[C@H](O[C@@H]9OC[C@@H](O)[C@H](O)[C@H]9O)[C@H]8O)[C@H]7O)CC[C@@]6(C)[C@]5(C)CC[C@H]4[C@]3(C)C=O)[C@@H]2O[C@@H]2O[C@H](CO)[C@H](O)[C@H](O)[C@H]2O)[C@H](O)[C@H](O)[C@H]1O	Active	233	0.2			<0.001	Non-Toxic	Active	inactive	inactive	inactive	Active	inactive	inactive				
CCCCCCCCCCCCNC(=O)[C@H]1O[C@@H](O[C@H]2CC[C@]3(C)[C@H]4CC=C5[C@H]6CC(C)(C)CC[C@]6(C(=O)O[C@@H]6O[C@H](C)[C@H](O)[C@H](O)[C@H]6O[C@@H]6O[C@@H](C)[C@H](O[C@@H]7OC[C@@H](O)[C@H](O)[C@H]7O)[C@@H](O[C@@H]7O[C@H](CO)[C@@H](O)[C@H](O[C@@H]8OC[C@@H](O)[C@H](O)[C@H]8O)[C@H]7O)[C@H]6O)[C@H](O)C[C@@]5(C)[C@]4(C)CC[C@H]3[C@]2(C)C=O)[C@H](O[C@@H]2O[C@H](CO)[C@H](O)[C@H](O)[C@H]2O)[C@@H](O[C@@H]2O[C@@H](C)[C@H](O)[C@@H](O)[C@H]2O)[C@@H]1O	Active	869	1			<0.001	Non-Toxic	Active	inactive	inactive	inactive	Active	inactive		Active	inactive	Active	Active
